Results taken from ChEMBL document CHEMBL4145598, “Discovery and Development of 8-Substituted Cycloberberine Derivatives as Novel Antibacterial Agents against MRSA” (ACS Med Chem Lett, 2018).

Columns and labels:
Format in all cases: functional
[1] = system: Staphylococcus epidermidis; assay: Antimicrobial activity against methicillin-sensitive Staphylococcus epidermidis ATCC 12228 after 18 hrs by agar dilution assay; settings: ATCC 12228, 18 h
[2] = system: Staphylococcus epidermidis; assay: Antimicrobial activity against methicillin-sensitive Staphylococcus epidermidis isolate 13-1 after 18 hrs by agar dilution assay; settings: isolate 13-1, 18 h
[3] = system: Staphylococcus saprophyticus; assay: Antimicrobial activity against Staphylococcus saprophyticus ATCC 15305 after 18 hrs by agar dilution assay; settings: ATCC 15305, 18 h
Staphylococcus hominis = assay: Antimicrobial activity against Staphylococcus hominis ATCC 35982 after 18 hrs by agar dilution assay; settings: ATCC 35982, 18 h
Staphylococcus aureus [4] = assay: Antimicrobial activity against vancomycin-intermediate Staphylococcus aureus ATCC 700698 after 18 hrs by agar dilution assay; settings: ATCC 700698, 18 h
Outline: (§1)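 MICs in μg/mL against drug-resistant S. aureus (MRSA/VISA) by standard methods, with levofloxacin as the reference drug. ATCC strains were used.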

Staphylococcus aureus [5] = assay: Antimicrobial activity against vancomycin-intermediate Staphylococcus aureus ATCC 700699 after 18 hrs by agar dilution assay; settings: ATCC 700699, 18 h; outline: as §1
Staphylococcus aureus [6] = assay: Antimicrobial activity against methicillin-sensitive Staphylococcus aureus ATCC 29213 after 18 hrs by agar dilution assay; settings: ATCC 29213, 18 h
Staphylococcus aureus [7] = assay: Antimicrobial activity against methicillin-sensitive Staphylococcus aureus isolate 15 after 18 hrs by agar dilution assay; settings: isolate 15, 18 h
Staphylococcus aureus [8] = assay: Antimicrobial activity against methicillin-sensitive Staphylococcus aureus isolate 13-17 after 18 hrs by agar dilution assay; settings: isolate 13-17, 18 h
Staphylococcus aureus [9] = assay: Antimicrobial activity against methicillin-sensitive Staphylococcus aureus isolate 13-19 after 18 hrs by agar dilution assay; settings: isolate 13-19, 18 h
Staphylococcus aureus [10] = assay: Antimicrobial activity against methicillin-sensitive Staphylococcus aureus isolate 13-20 after 18 hrs by agar dilution assay; settings: isolate 13-20, 18 h
Staphylococcus aureus [11] = assay: Antimicrobial activity against methicillin-sensitive Staphylococcus aureus isolate 13-21 after 18 hrs by agar dilution assay; settings: isolate 13-21, 18 h
Staphylococcus aureus [12] = assay: Antimicrobial activity against methicillin-resistant Staphylococcus aureus ATCC 33591 after 18 hrs by agar dilution assay; settings: ATCC 33591, 18 h
Outline: (§2)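 Drug-resistant S. aureus (MRSA/VISA) panel. It includes ATCC reference strains and clinical isolates from patients in Chinese hospitals. MIC was determined by standard methods and reported in μg/mL, with levofloxacin as the reference drug.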

Staphylococcus aureus [13] = assay: Antimicrobial activity against methicillin-resistant Staphylococcus aureus isolate 13-18 after 18 hrs by agar dilution assay; settings: isolate 13-18, 18 h; outline: as §2
Staphylococcus aureus [14] = assay: Antimicrobial activity against methicillin-resistant Staphylococcus aureus isolate 13-23 after 18 hrs by agar dilution assay; settings: isolate 13-23, 18 h; outline: as §2
Staphylococcus aureus [15] = assay: Antimicrobial activity against methicillin-resistant Staphylococcus aureus isolate 12-3 after 18 hrs by agar dilution assay; settings: isolate 12-3, 18 h; outline: as §2
Staphylococcus aureus [16] = assay: Antimicrobial activity against methicillin-resistant Staphylococcus aureus isolate 12-8 after 18 hrs by agar dilution assay; settings: isolate 12-8, 18 h; outline: as §2
Staphylococcus aureus [17] = assay: Antimicrobial activity against methicillin-resistant Staphylococcus aureus isolate 12-13 after 18 hrs by agar dilution assay; settings: isolate 12-13, 18 h; outline: as §2
Staphylococcus aureus [18] = assay: Antimicrobial activity against methicillin-resistant Staphylococcus aureus isolate 12-16 after 18 hrs by agar dilution assay; settings: isolate 12-16, 18 h; outline: as §2
Staphylococcus aureus [19] = assay: Antimicrobial activity against methicillin-resistant Staphylococcus aureus ATCC-BAA-1708 after 18 hrs by agar dilution assay; settings: ATCC-BAA-1708, 18 h; outline: as §2

SMILES	MIC [1] [µg/mL]	MIC [2] [µg/mL]	MIC [3] [µg/mL]	MIC (Staphylococcus hominis) [µg/mL]	MIC (Staphylococcus aureus [4]) [µg/mL]	MIC (Staphylococcus aureus [5]) [µg/mL]	MIC (Staphylococcus aureus [6]) [µg/mL]	MIC (Staphylococcus aureus [7]) [µg/mL]	MIC (Staphylococcus aureus [8]) [µg/mL]	MIC (Staphylococcus aureus [9]) [µg/mL]	MIC (Staphylococcus aureus [10]) [µg/mL]	MIC (Staphylococcus aureus [11]) [µg/mL]	MIC (Staphylococcus aureus [12]) [µg/mL]	MIC (Staphylococcus aureus [13]) [µg/mL]	MIC (Staphylococcus aureus [14]) [µg/mL]	MIC (Staphylococcus aureus [15]) [µg/mL]	MIC (Staphylococcus aureus [16]) [µg/mL]	MIC (Staphylococcus aureus [17]) [µg/mL]	MIC (Staphylococcus aureus [18]) [µg/mL]	MIC (Staphylococcus aureus [19]) [µg/mL]
COc1ccc(CNc2c(OC)ccc3c2c[n+]2c4c3ccc3c5c(cc(c34)CC2)OCO5)cc1.[Cl-]	8	64	16	8	16	> 64	–	–	–	–	–	–	–	–	–	–	–	–	–	–
COc1ccc2c(c[n+]3c4c2ccc2c5c(cc(c24)CC3)OCO5)c1OCC(=O)c1ccccc1.[Br-]	8	64	16	32	> 64	> 64	16	32	16	16	32	16	16	32	16	16	16	32	32	32
COc1ccc2c(c[n+]3c4c2ccc2c5c(cc(c24)CC3)OCO5)c1OCC(=O)c1cccc(OC(F)(F)F)c1.[Br-]	16	32	16	32	> 64	> 64	32	16	16	16	16	16	16	16	16	16	8	32	16	64
COc1ccc2c(c[n+]3c4c2ccc2c5c(cc(c24)CC3)OCO5)c1O.[Cl-]	0.5	0.5	> 64	0.5	0.5	0.25	0.25	4	0.25	0.5	0.25	0.5	0.25	0.25	0.25	0.25	0.5	1	0.5	0.5
COc1ccc(C(=O)COc2c(OC)ccc3c2c[n+]2c4c3ccc3c5c(cc(c34)CC2)OCO5)cc1C(F)(F)F.[Br-]	4	8	4	4	> 64	> 64	4	4	4	4	4	8	4	8	4	4	8	4	8	16
COc1ccc2c(c[n+]3c4c2ccc2c5c(cc(c24)CC3)OCO5)c1OCC(=O)C1CC1.[Br-]	> 64	> 64	> 64	> 64	> 64	> 64	> 64	> 64	> 64	> 64	> 64	> 64	> 64	> 64	> 64	> 64	> 64	> 64	> 64	> 64
COc1ccc2c(c[n+]3c4c2ccc2c5c(cc(c24)CC3)OCO5)c1OCC(=O)c1ccc(C(F)(F)F)cc1.[Br-]	> 64	> 64	> 64	> 64	> 64	> 64	> 64	> 64	> 64	> 64	> 64	> 64	> 64	> 64	> 64	> 64	> 64	> 64	> 64	> 64
